Source: PubChem BioAssay
PolyA inhibitor = blocks polyadenylation in yeast reporter cells | activity score, % at 12 µM | S. cerevisiae SKY197-pL101 polyadenylation reporter, beta-gal luminescence; efflux-impaired pdr1/pdr3 knockout yeast; score 100 = 6 SD above DMSO | 0.02% of 300,000 active | AID 1875;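 active means lowest replicate activity score at least 50, where 100 means six control SD above control mean; inconclusive means lowest score under 50 but half or more replicates reach 50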;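 further: yeast exposed to compound for 9 h at 30 °C; higher score means more reporter readthrough which indicates perturbed polyadenylation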
T cruzi inh = T. cruzi replication inhibition | inhibition, % (concentration not given with the values) | T. cruzi beta-gal in NIH3T3, luminescence, 90 h | 1.4% of 300,000 active;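 active means mean inhibition across valid replicates above about 55%, limit read from the data; inconclusive means mean below that limit but half or more replicates reach it; inactive means mean below it, under half of replicates reach it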;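 further: signal also drops with host cell toxicity which is not excluded here; 0% = plate median of DMSO wells and 100% = zero luminescence signal; higher percent means less beta-gal luminescence so fewer parasites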
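Read-out: Parasite load inhibition, % | Test system: Mouse NIH/3T3 fibroblasts infected with β-gal-expressing T. cruzi Tulahuen C4 | Amount: 5,000 cells/well | Medium: DMEM, 2% fetal bovine serum | Signal: GalScreen β-gal luminescence, detergent lysis, 60 min | Timing: 3 h attach, ≥90 h co-culture | Also added: Tulahuen C4 trypomastigotes, 5000/well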
L major viab = inhibitors of Leishmania major promastigote growth. Leishmania major promastigotes, resazurin fluorescence viability. inhibition, % at 10 µM. 9% of 200,000 active. AID 1063; in the data active means inhibition above about 50%;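 further: promastigotes grown with compound for 44 hours at 28 °C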
Calb FLC = affects C. albicans growth with fluconazole; C. albicans CaCi-2 (fluconazole-resistant clinical isolate) + fluconazole, Alamar Blue growth, 48 h; growth inhibition, % (no concentration beside the values); 0.57% of 300,000 active; AID 1979;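 active means growth inhibition above about 58% in most replicates, limit read from the data, passing the limit was not always enough; inconclusive means exactly half the replicates above a set limit; inactive means most replicates below a set limit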;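 further: all wells also contain fluconazole at 8 µg/ml as a sub-toxic cotreatment; 0% = median of DMSO wells and 100% = median of geldanamycin control wells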
NALP3 yeast inh = NALP3 inhibition in yeast. inhibition, % at 10 µM. AID 2825. 0.39% of 330,000 active. Yeast reconstituted NLRP3/ASC/caspase-1, beta-gal luminescence, 24 h;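 active means inhibition of 50% or more; inactive means inhibition below 50%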;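 further: plate controls were induced DMSO wells for no effect and uninduced yeast grown without galactose for full effect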
NALP1 inh = inhibitors of NALP1 inflammasome in yeast; 0.61% of 280,000 active; inhibition, % at 10 µM; AID 2071; S. cerevisiae NALP1/ASC/caspase-1 growth, X-gal OD620, 72 h; in the data active means inhibition mostly above about 24%, no sharp cut-off; inactive means mostly below about 32%
The depositor's hits bear a star; ? = inconclusive; nt = not tested or not shown. Shown is part of a subset that was picked to be rich in hits.

SMILES | PolyA inhibitor | T cruzi inh | L major viab | Calb FLC | NALP3 yeast inh | NALP1 inh
O=C(NNC(=O)C(c1ccccc1)c1ccccc1)c1ccccn1 | -6 | 44 | 99* | -61 | -5 | -5
COC(=O)Oc1ccc(/C=C/C(=O)OC(C)C)cc1OC(=O)OC | -4 | -1 | 80* | -12 | 10 | 11
COc1ccccc1C(=O)C1CCCN(C(=O)C2=CC(=O)CC(C)(C)O2)C1 (configuration not stated) | -4 | -9 | nt | -11 | 11 | 16
COc1ccc(-c2csc(Nc3ncccc3C)n2)cc1OC | -5 | 15 | 31 | 7 | 28 | 5
Cc1c(C#N)c(NC(=O)CCl)n(Cc2ccc(F)cc2)c1C | -7 | 15 | 92* | -16 | 21 | -6
OC(CNCCc1ccc(C(F)(F)F)cc1)COc1ccc2ccccc2c1 (configuration not stated) | 1 | 45 | 99* | 105* | 27 | 96*
O=C(NCc1cccs1)C1CC(=O)N(Cc2ccccc2)C1 (configuration not stated) | nt | nt | nt | nt | -1 | nt
CC1=CC(C)(C)N2C(=O)C3(C(C#N)=C(N)Oc4cc(C)oc(=O)c43)c3cc(C)cc1c32 (configuration not stated) | 8 | 55* | 91* | -12 | 3 | nt
CC(=O)Nc1ccc(C(=O)NNC(=O)c2cc([N+](=O)[O-])cc([N+](=O)[O-])c2)cc1 | 14 | 3 | -10 | 10 | 13 | 3
CCOc1ccccc1NS(=O)(=O)c1c(C)[nH]c(C)c1C(=O)N1CCCCC1 | 4 | 3 | nt | -21 | 6 | 4
CCN1CCN(c2ncnc3sc4c(c23)CCC(C)C4)CC1 (configuration not stated) | -4 | 29 | nt | -11 | 7 | 2
O=C(OCc1ccc2c(c1)OCO2)c1cccc(S(=O)(=O)N2CCCCC2)c1 | 4 | -16 | 55* | 8 | 7 | -4
Cc1nc2ccccc2c2oc(C(=O)N3CC(C)CC(C)C3)cc12 (configuration not stated) | 16 | 16 | nt | -15 | 5 | 12
CC12CCC(C(=O)NNc3ccc([N+](=O)[O-])cc3)(CC1=O)C2(C)C (configuration not stated) | 6 | 4 | 0 | 121* | 14 | 23
Cc1ccc(N(C(=O)CNC(=O)c2ccco2)C(C(=O)NC2CCCC2)c2cccnc2)cc1F (configuration not stated) | -2 | 2 | nt | 3 | 25 | 7
CCCn1c(C)cc(C(=O)CSc2nc3ccccc3c(=O)n2Cc2ccco2)c1C | 10 | 30 | 89* | 3 | 13 | 15
O=C(NC(Cc1c[nH]c2ccccc12)C(=O)Nc1ccc(F)c([N+](=O)[O-])c1)c1cccs1 (configuration not stated) | 16 | 5 | 65* | -18 | 11 | 29
COc1ccc(CNC(=O)c2cc3c(=O)n4cccc(C)c4nc3n(CC3CCCO3)c2=N)cc1 (configuration not stated) | 10 | 28 | nt | -2 | 25 | 36*
O=C(c1ccccc1)N1CC(COc2ccccc2)OC(c2cccnc2)O1 (configuration not stated) | -7 | 8 | 54* | 1 | 24 | 13
COc1cccc(CNCCc2c[nH]c3ccccc23)c1OCc1ccccc1 | -10 | 42 | 99* | -1 | 12 | 30
CCOc1ccc(CN2CCN(CCCn3cccn3)CC2CCO)cc1 (configuration not stated) | 22 | 12 | 92* | 0 | -2 | 8
COc1ccc(N(C(=O)c2ccco2)C(C(=O)NC2CCCC2)c2ccc(N(C)C)cc2)cc1 (configuration not stated) | -1 | 10 | 54* | 2 | 8 | 19
O=C(N/N=C(\Cc1ncc[nH]1)c1ccccc1)c1ccccc1 | -6 | 74* | 6 | ? | 31 | -6
COC(=O)c1ccccc1OCCOc1ccccc1C(=O)OC | -8 | -11 | -4 | 2 | 5 | 8
Cc1cc(=O)[nH]c(SCC(=O)N2CCCC2)n1 | nt | nt | nt | nt | 3 | nt
SMILES | PolyA inhibitor | T cruzi inh | L major viab | Calb FLC | NALP3 yeast inh | NALP1 inh
COc1cccc(C2=Nn3c(nnc3-c3ccccc3O)SC2)c1 | -26 | 13 | -8 | 6 | 22 | 25
Cc1ccc(NS(=O)(=O)c2cccc3cccnc23)c(Cl)c1 | -4 | -2 | nt | 64 | 33 | 0
CC(C)(C)C(=O)NC(=S)NNC(=O)C(c1ccccc1)c1ccccc1 | -2 | 40 | 4 | 82* | 46 | -4
CC1(C)CC(=O)C2=C(C1)NC(SCC(=O)Nc1ccccc1)=C(C#N)C2c1ccco1 (configuration not stated) | -3 | 8 | 1 | 2 | 4 | 4
C/C(CC(=O)Nc1ccc(Cl)c(C(F)(F)F)c1)=N\NC(=O)c1ccccc1O | 19 | -7 | -10 | -1 | 22 | 23
Cn1nc(C(=O)NNC(=O)COc2ccccc2)c2ccccc2c1=O | 19 | -3 | 55* | -4 | -6 | 17
CC1Cc2ccccc2N1CC(=O)NC(=O)NC(C)(C)C (configuration not stated) | -5 | 7 | 2 | -7 | -3 | -1
O=C(/C=C/c1ccccc1)NCCN1CCOCC1 | 2 | -28 | 63* | 8 | -2 | 18
O=C(CCc1nc(-c2ccccc2Cl)no1)NCc1ccco1 | 17 | -9 | -1 | 5 | 2 | 5
CN(C)C(=S)NC(=O)C(c1ccccc1)c1ccccc1 | 8 | 5 | 7 | -13 | 8 | -12
O=C1CCc2cc(S(=O)(=O)Nc3ccc(F)cc3)cc3c2N1CC3 | 2 | -4 | nt | 1 | -1 | nt
Cn1cc(S(=O)(=O)Oc2ccccc2)c(=O)n(C)c1=O | -2 | 3 | -1 | -23 | 6 | -17
CCOC(=O)CSC1=C(C#N)C(c2ccc3c(c2)OCO3)CC(=O)N1 (configuration not stated) | 0 | -14 | 73* | -13 | 5 | 18
O=C(Nc1cc(F)ccc1F)N1CCN(c2ccnc3cc(Cl)ccc23)CC1 | -25 | 12 | nt | 0 | 33 | nt
Cc1nnn(C23CC4CC(CC(CC(=O)Nc5ccc(C)c(Cl)c5)(C4)C2)C3)n1 | -18 | 50 | 95* | 1 | 1 | -22
CS/C(=N\S(=O)(=O)c1cccs1)Nc1ccc(F)c(Cl)c1 | 7 | -11 | -6 | 95* | -13 | 33
CC1=C(C#N)c2nc(N)c(C#N)c(C)c2/C1=C\c1ccc(C)cc1 | -17 | 24 | 100* | 11 | 21 | 17
COc1ccc(C(=O)CCC(=O)Nc2cc(Cl)c(O)c(Cl)c2)cc1 | 21 | -3 | nt | -8 | 14 | -24
O=S(=O)(NC(=S)c1ccccc1)c1ccccc1 | -4 | -13 | nt | -1 | 19 | nt
CN1CCC(N(C)C(=S)Nc2ccc(SC(F)F)cc2)CC1 | 28 | -6 | 76* | -23 | 2 | 19
CC(C)c1ccc2oc(-c3ccc(NC(=O)c4ncn[nH]4)cc3)nc2c1 | 11 | 39 | -4 | 88* | 22 | -14
CCOCCCNC(=S)Nc1cc(C)cc(C)c1 | 3 | -7 | 14 | -3 | 6 | 26
